According to ChEMBL document CHEMBL1127486, “Design of cyclic deltorphins and dermenkephalins with a disulfide bridge leads to analogues with high selectivity for delta-opioid receptors” (J Med Chem, 1994):

What was measured:
Mu-type opioid receptor [1] = target: Mu-type opioid receptor (Cavia porcellus, UniProt P97266); assay: In vitro inhibition of electrically evoked contractions in guinea pig ileum longitudinal muscle myenteric plexus; format: functional, tissue-based
In short: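 Longitudinal muscle–myenteric plexus strips from male Hartley guinea pigs (150–400 g) in 37 °C Krebs bicarbonate gassed with 95% O2/5% CO2. Transmural stimulation at 0.1 Hz, 0.4-ms pulses, supramaximal voltage. Bestatin, bacitracin and captopril added 3 min before cumulative peptide doses. Inhibition compares contraction height 3 min post-dose with the 1-min pre-dose mean.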

Mu-type opioid receptor [2] = target: Mu-type opioid receptor (Rattus norvegicus, UniProt P33535); assay: Inhibition of [3H]CTOP binding to rat brain homogenate mu-opioid receptor
Mu-type opioid receptor (Rattus norvegicus, UniProt P33535), sequence (P33535 whole entry): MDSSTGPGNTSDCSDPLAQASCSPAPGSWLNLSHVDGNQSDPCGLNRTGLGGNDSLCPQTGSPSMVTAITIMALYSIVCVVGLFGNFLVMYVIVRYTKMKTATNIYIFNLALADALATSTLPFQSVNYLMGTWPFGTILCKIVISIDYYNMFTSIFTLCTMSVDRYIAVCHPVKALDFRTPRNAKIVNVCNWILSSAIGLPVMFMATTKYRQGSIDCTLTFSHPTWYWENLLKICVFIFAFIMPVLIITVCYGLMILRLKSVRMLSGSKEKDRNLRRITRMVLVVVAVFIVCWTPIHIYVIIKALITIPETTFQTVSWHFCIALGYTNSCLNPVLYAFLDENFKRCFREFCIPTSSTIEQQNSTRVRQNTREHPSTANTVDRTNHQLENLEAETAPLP
In short: (§1)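 Whole brain membranes from male Sprague-Dawley rats, preincubated 30 min at 25 °C to remove endogenous opioids. Incubated 180 min at 25 °C with 0.75 nM [3H][p-ClPhe4]DPDPE (δ) or 0.5 nM [3H]CTOP (μ). Buffer was 50 mM Tris-HCl pH 7.4 with BSA, bacitracin, bestatin, captopril and toluenesulfonyl fluoride. Rapid filtration and scintillation counting. Duplicates, ≥3 experiments, nonlinear least-squares fit.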

[3] = target: Delta-type opioid receptor (Mus musculus, UniProt P32300); assay: In vitro inhibition of electrically induced smooth muscle contractions of mouse vas deferens; format: functional, tissue-based
Delta-type opioid receptor (Mus musculus, UniProt P32300), sequence (P32300 whole entry): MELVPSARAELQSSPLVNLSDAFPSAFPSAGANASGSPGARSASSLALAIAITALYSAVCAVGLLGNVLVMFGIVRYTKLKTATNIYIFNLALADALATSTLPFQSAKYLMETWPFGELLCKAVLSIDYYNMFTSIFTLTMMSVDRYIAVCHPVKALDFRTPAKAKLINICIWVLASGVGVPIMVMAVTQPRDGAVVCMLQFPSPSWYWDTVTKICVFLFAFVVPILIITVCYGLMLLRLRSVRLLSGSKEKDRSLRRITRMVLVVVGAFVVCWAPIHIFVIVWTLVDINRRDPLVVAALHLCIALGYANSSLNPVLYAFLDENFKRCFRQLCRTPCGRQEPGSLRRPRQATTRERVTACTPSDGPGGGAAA

[4] = target: Delta-type opioid receptor (Rattus norvegicus, UniProt P33533); assay: Inhibition of [3H][p-Cl-Phe-][…] binding to rat brain homogenate delta-opioid receptor; in short: as §1
Delta-type opioid receptor (Rattus norvegicus, UniProt P33533), sequence (P33533 whole entry): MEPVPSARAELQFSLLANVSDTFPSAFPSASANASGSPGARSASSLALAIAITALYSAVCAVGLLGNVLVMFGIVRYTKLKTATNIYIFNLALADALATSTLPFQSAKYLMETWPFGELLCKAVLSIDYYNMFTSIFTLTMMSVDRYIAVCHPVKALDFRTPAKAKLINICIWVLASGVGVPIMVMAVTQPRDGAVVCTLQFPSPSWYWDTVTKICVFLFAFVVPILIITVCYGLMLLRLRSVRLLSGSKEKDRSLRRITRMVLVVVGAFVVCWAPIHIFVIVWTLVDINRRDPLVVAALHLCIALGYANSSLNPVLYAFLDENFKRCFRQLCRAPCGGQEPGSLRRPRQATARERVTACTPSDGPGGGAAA

[5] = Selectivity ratio against guinea pig ileum and mouse vas deferens contractions; format: functional
[6] = target: Delta-type opioid receptor (Mus musculus) (UniProt P32300); assay: In vitro percentage inhibition of electrically induced smooth muscle contractions of mouse vas deferens after the administration at 6000 nM; format: functional
Delta-type opioid receptor (Mus musculus), sequence (P32300 whole entry): as the sequence (P32300 whole entry) above
In short: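 Vasa deferentia from male ICR mice (25–30 g) in 37 °C magnesium-free Krebs bicarbonate gassed with 95% O2/5% CO2. Transmural stimulation at 0.1 Hz, 2.0-ms pulses, supramaximal voltage. Peptidase inhibitors (bestatin, bacitracin, captopril) given 3 min before peptide. Percent inhibition is the 1-min pre-dose mean contraction height against height 3 min after peptide. Run in duplicate, repeated two or three times.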

Mu-type opioid receptor (Cavia porcellus, UniProt P97266), sequence (P97266 whole entry): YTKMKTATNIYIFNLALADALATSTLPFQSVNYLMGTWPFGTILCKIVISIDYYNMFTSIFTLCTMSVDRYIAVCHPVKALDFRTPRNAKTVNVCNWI

Compound	IC50 (Mu-type opioid receptor [1])	IC50 (Mu-type opioid receptor [2])	IC50 [3]	IC50 [4]	Selectivity [5]	inhibition [6]
CC(C)[C@H](NC(=O)[C@@H]1NC(=O)[C@H](CC(=O)O)NC(=O)[C@H](Cc2ccccc2)NC(=O)[C@H](NC(=O)[C@@H](N)Cc2ccc(O)cc2)C(C)(C)SSC1(C)C)C(=O)NCC(N)=O [listing 1 of 2 here]	5500 nM	1200 nM	920 nM	210 nM	–	–
CC(C)[C@H](NC(=O)[C@@H]1NC(=O)[C@H](CC(=O)O)NC(=O)[C@H](Cc2ccccc2)NC(=O)[C@H](NC(=O)[C@@H](N)Cc2ccc(O)cc2)C(C)(C)SSC1(C)C)C(=O)NCC(N)=O [listing 2 of 2 here]	–	–	–	–	6	–
CC(C)[C@H](NC(=O)[C@H]1NC(=O)[C@H](CC(=O)O)NC(=O)[C@H](Cc2ccccc2)NC(=O)[C@H](NC(=O)[C@@H](N)Cc2ccc(O)cc2)CSSC1(C)C)C(=O)NCC(N)=O [listing 1 of 2 here]	1100 nM	3760 nM	0.25 nM	2.2 nM	–	–
CC(C)[C@H](NC(=O)[C@H]1NC(=O)[C@H](CC(=O)O)NC(=O)[C@H](Cc2ccccc2)NC(=O)[C@H](NC(=O)[C@@H](N)Cc2ccc(O)cc2)CSSC1(C)C)C(=O)NCC(N)=O [listing 2 of 2 here]	–	–	–	–	4400	–
CC(C)[C@H](NC(=O)[C@H]1NC(=O)[C@H](CC(=O)O)NC(=O)[C@H](Cc2ccccc2)NC(=O)[C@H](NC(=O)[C@@H](N)Cc2ccc(O)cc2)C(C)(C)SSC1(C)C)C(=O)NCC(N)=O [listing 1 of 2 here]	68000 nM	26000 nM	6.3 nM	3.7 nM	–	–
CC(C)[C@H](NC(=O)[C@H]1NC(=O)[C@H](CC(=O)O)NC(=O)[C@H](Cc2ccccc2)NC(=O)[C@H](NC(=O)[C@@H](N)Cc2ccc(O)cc2)C(C)(C)SSC1(C)C)C(=O)NCC(N)=O [listing 2 of 2 here]	–	–	–	–	11000	–
CC(C)[C@H](NC(=O)[C@@H]1CSSC[C@@H](NC(=O)[C@@H](N)Cc2ccc(O)cc2)C(=O)N[C@@H](Cc2ccccc2)C(=O)N[C@@H](CC(=O)O)C(=O)N1)C(=O)NCC(N)=O	–	–	–	–	13	–
CC(C)C(NC(=O)[C@H]1NC(=O)[C@H](CCC(=O)O)NC(=O)C(Cc2ccccc2)NC(=O)[C@H](NC(=O)[C@@H](N)Cc2ccc(O)cc2)C(C)(C)SSC1(C)C)C(=O)NCC(N)=O (single isomer, unassigned)	7100 nM	4900 nM	2.24 nM	5.7 nM	3200	–
CCCC[C@H](NC(=O)[C@H]1NC(=O)[C@H](Cc2c[nH]cn2)NC(=O)C(Cc2ccccc2)NC(=O)[C@H](NC(=O)[C@@H](N)Cc2ccc(O)cc2)C(C)(C)SSC1(C)C)C(=O)N[C@@H](CC(=O)O)C(=O)O (single isomer, unassigned)	4500 nM	1900 nM	–	5.11 nM	<1.5	43.5%
CCCC[C@H](NC(=O)[C@H]1NC(=O)[C@H](CC(=O)O)NC(=O)C(Cc2ccccc2)NC(=O)[C@H](NC(=O)[C@@H](N)Cc2ccc(O)cc2)C(C)(C)SSC1(C)C)C(=O)NCC(N)=O (single isomer, unassigned)	137000 nM	54600 nM	8.8 nM	4.83 nM	16000	–
CC(C)C(NC(=O)[C@H]1NC(=O)[C@H](CO)NC(=O)C(Cc2ccccc2)NC(=O)[C@H](NC(=O)[C@@H](N)Cc2ccc(O)cc2)C(C)(C)SSC1(C)C)C(=O)NCC(N)=O (single isomer, unassigned)	13500 nM	3300 nM	91.8 nM	10 nM	150	–
CCCC[C@H](NC(=O)[C@H]1NC(=O)[C@H](Cc2c[nH]cn2)NC(=O)C(Cc2ccccc2)NC(=O)[C@H](NC(=O)[C@@H](N)Cc2ccc(O)cc2)C(C)(C)SSC1(C)C)C(=O)N[C@@H](CC(=O)O)C(N)=O (single isomer, unassigned)	22000 nM	10200 nM	12.7 nM	3.4 nM	1700	–
CSCCC(NC(=O)[C@H](CC(C)C)NC(=O)[C@H](Cc1c[nH]cn1)NC(=O)[C@H](Cc1ccccc1)NC(=O)C(CCSC)NC(=O)[C@@H](N)Cc1ccc(O)cc1)C(=O)N[C@@H](CC(=O)O)C(N)=O (stereo in doubt) [listing 1 of 2 here]	3400 nM	1900 nM	0.28 nM	0.47 nM	–	–
CSCCC(NC(=O)[C@H](CC(C)C)NC(=O)[C@H](Cc1c[nH]cn1)NC(=O)[C@H](Cc1ccccc1)NC(=O)C(CCSC)NC(=O)[C@@H](N)Cc1ccc(O)cc1)C(=O)N[C@@H](CC(=O)O)C(N)=O (stereo in doubt) [listing 2 of 2 here]	–	–	–	–	12000	–
CC(C)[C@H](NC(=O)[C@H](CC(=O)O)NC(=O)[C@H](Cc1ccccc1)NC(=O)[C@@H](C)NC(=O)[C@@H](N)Cc1ccc(O)cc1)C(=O)N[C@H](C(=O)NCC(N)=O)C(C)C (stereo in doubt; form 1) [DELTORPHIN C]	2890 nM	–	–	–	–	–
